Results on 1 compound are retold here after ChEMBL document CHEMBL3792364, “Identification and biological activity of 6-alkyl-substituted 3-methyl-pyridine-2-carbonyl amino dimethyl-benzoic acid EP4 antagonists” (Bioorg Med Chem Lett, 2016).

Structures are written as SMILES.

Assay [1] concerns the target T1, Prostaglandin E2 receptor EP4 subtype (Homo sapiens, UniProt P35408). The assay can be described thus: Antagonist activity against EP4 in human whole blood assessed as reversal of PGE2-mediated suppression of LPS-induced TNF-alpha production preincubated for 30 mins followed by LPS stimulation measured after 20 to 24 hrs by enzyme immunoassay. The class given is tissue-based. The method, boiled down: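 Pooled blood from donors free of NSAIDs or celecoxib for 48 h and of glucocorticoids for 2 weeks. Blood pretreated 30 min at 37 °C, 5% CO2 with compound in DMSO (7-point curve, triplicate). LPS […] ± 10 nM PGE2 (final) added, then incubated 20–24 h. Plasma TNFα read at A450-A650. IC50 from sigmoidal nonlinear fit; geometric mean of independent runs.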

In assay [2] the target is T1, Prostaglandin E2 receptor EP4 subtype. Description: Antagonist activity against human EP4 expressed in HEK293 cells assessed as inhibition of PGE2-stimulated production of cAMP incubated for 20 mins by HTRF assay. In kind it is functional, cell-based. (Time-resolved FRET reads energy transfer from a long-lived donor to a nearby acceptor.)

T1 sequence (P35408 whole entry): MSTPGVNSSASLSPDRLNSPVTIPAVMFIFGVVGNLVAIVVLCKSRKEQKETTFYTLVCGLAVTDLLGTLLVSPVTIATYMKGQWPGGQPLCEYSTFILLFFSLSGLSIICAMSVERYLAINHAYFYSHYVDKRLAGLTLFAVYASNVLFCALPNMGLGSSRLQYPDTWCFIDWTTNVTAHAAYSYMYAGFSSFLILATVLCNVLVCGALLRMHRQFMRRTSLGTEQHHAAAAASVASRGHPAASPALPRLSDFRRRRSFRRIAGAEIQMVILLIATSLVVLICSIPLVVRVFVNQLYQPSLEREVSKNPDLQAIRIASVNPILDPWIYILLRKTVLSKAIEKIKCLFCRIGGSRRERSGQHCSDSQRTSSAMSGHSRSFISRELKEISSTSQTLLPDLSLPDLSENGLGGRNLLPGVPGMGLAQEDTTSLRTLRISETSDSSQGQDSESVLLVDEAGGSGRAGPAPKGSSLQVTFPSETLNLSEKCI

`Cc1ccc(N2CCC(F)(F)CC2)nc1C(=O)Nc1c(C)cc(C(=O)O)cc1C`: the results for the concentration for half-maximal inhibition (IC50) in assay [1] and in assay [2] were 1160 nM and 1.61 nM, respectively.

As usually defined, the IC50 is the point on the concentration scale where inhibition reaches its midpoint.
